Test results published in ChEMBL document CHEMBL1132144, “Synthesis of 9-O-substituted derivatives of 9-hydroxy-5, 6-dimethyl-6H-pyrido[4,3-b]carbazole-1-carboxylic acid (2-(dimethylamino)ethyl)amide and their 10- and 11-methyl analogues with improved antitumor activity” (J Med Chem, 1999).

Key:
B16 = experiment: Inhibition of murine B16 melanoma cell proliferation measured by the MTT assay; assay type: functional, cell-based; conditions: Mus musculus
In short: (§1)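 Murine L1210 leukemia and B16 melanoma cells were grown in RPMI 1640 with 10% fetal calf serum, 2 mM L-glutamine, penicillin/streptomycin and 10 mM HEPES (pH 7.4). Cells were exposed to nine serial drug dilutions in triplicate for about four doubling times (L1210 48 h, B16 96 h), then read by microculture tetrazolium (MTT) assay. IC50 is the concentration halving optical density versus untreated controls, averaged over ≥2 independent experiments.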

L1210 = experiment: Inhibition of murine L1210 leukemia cell proliferation measured by the MTT assay; assay type: functional, cell-based; conditions: Mus musculus; in short: as §1
Mus musculus [1] = experiment: Long-term survivors among 7 mice infected with P388 leukemia, scored on day 90 at 10 mg/kg dose; assay type: functional
Mus musculus [2] = experiment: Long-term survivors among 6 mice infected with P388 leukemia, scored on day 60 at 40 mg/kg dose; assay type: functional
In short: (§2)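 B6D2F1 mice in groups of 6–7 were inoculated ip on day 0 with 10^6 P388 cells. Dihydrochloride salts were dissolved in water and given iv on day 1 or on days 1, 5 and 9. Doses ranged from a low nontoxic dose to a toxic one. Long-term survivors were counted at day 60.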

Mus musculus [3] = experiment: Long-term survivors among 6 mice infected with P388 leukemia, scored on day 60 at 20 mg/kg dose; assay type: functional; in short: as §2
Mus musculus [4] = experiment: Percent median survival time of mice intraperitoneally injected with P388 leukemia was determined from tested at 20 mg/kg at day1,5,9 dose to that of control; assay type: functional; conditions: route intravenous
In short: (§3)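 P388 leukemia in B6D2F1 mice (groups of 6–7), 10^6 cells inoculated ip on day 0. Dihydrochloride salts were dissolved in water and given iv on day 1 or on days 1, 5, 9. Three doses were tested, then five if active. %T/C = median survival treated/control × 100, reported at the optimal dose (no toxic death, weight loss <20%), from one or two representative experiments.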

Mus musculus [5] = experiment: Percent median survival time of mice intraperitoneally injected with P388 leukemia was determined from tested at 40 mg/kg at day1 dose to that of control; assay type: functional; conditions: route intraperitoneal; in short: as §3
Mus musculus [6] = experiment: Percent median survival time of mice injected with B16 melanoma, at a intraperitoneal compound dose of 10 mg/kg
Mus musculus [7] = experiment: Long-term survivors among 7 mice infected with B16 melanoma, scored on day 90 at 10 mg/kg dose on day 1; assay type: functional
Mus musculus [8] = experiment: Long-term survivors among 7 mice infected with P388 leukemia, scored on day 60 at 10 mg/kg dose on day 1; assay type: functional
In short: (§4)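 B6D2F1 mice in groups of 6–7 received 10^6 P388 cells ip on day 0. Dihydrochloride salts dissolved in water were injected iv on day 1 or on days 1, 5 and 9, at three doses and then five. Read-outs were % T/C (median survival treated/control × 100) and long-term survivors on day 60, both at the optimal dose (no toxic death, weight loss <20%).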

Mus musculus [9] = experiment: Percent median survival time of mice injected with P388 leukemia, at a subcutaneous compound dose of 10 mg/kg; assay type: functional
Mus musculus [10] = experiment: Percent median survival time of mice injected with P388 leukemia, at a intravenous compound dose of 5 mg/kg
Mus musculus [11] = experiment: Percent median survival time of mice injected with B16 melanoma, at a intraperitoneal compound dose of 40 mg/kg
Mus musculus [12] = experiment: Percent median survival time of mice injected with P388 leukemia, at a subcutaneous compound dose of 10 mg/kg on day 1; assay type: functional
Mus musculus [13] = experiment: Percent median survival time of mice injected with P388 leukemia, at a subcutaneous compound dose of 10 mg/kg on day 1, 5, 9; assay type: functional
Mus musculus [14] = experiment: Long-term survivors among 7 mice infected with B16 melanoma, scored on day 90 at 20 mg/kg dose on day 1; assay type: functional
Mus musculus [15] = experiment: Long-term survivors among 7 mice infected with P388 leukemia, scored on day 60 at 20 mg/kg dose on day 1; assay type: functional; in short: as §4
Mus musculus [16] = experiment: Percent median survival time of mice injected with P388 leukemia, at a subcutaneous compound dose of 20 mg/kg; assay type: functional
Mus musculus [17] = experiment: Long-term survivors among 6 mice infected with P388 leukemia, scored on day 60 at 40 mg/kg dose on day 1, 5, 9; assay type: functional; in short: as §2
Mus musculus [18] = experiment: Long-term survivors among 6 mice infected with P388 leukemia, scored on day 60 at 40 mg/kg dose on day 1; assay type: functional; in short: as §2
Mus musculus [19] = experiment: Percent median survival time of mice intraperitoneally injected with P388 leukemia was determined from tested at 40 mg/kg at day1,5,9 dose to that of control; assay type: functional; conditions: route intraperitoneal; in short: as §3
Mus musculus [20] = experiment: Long-term survivors among 7 mice infected with B16 melanoma, scored on day 90 at 160 mg/kg dose on day 1; assay type: functional
Mus musculus [21] = experiment: Long-term survivors among 7 mice infected with P388 leukemia, scored on day 60 at 160 mg/kg dose on day 1; assay type: functional; in short: as §4
Mus musculus [22] = experiment: Percent median survival time of mice injected with P388 leukemia, at a subcutaneous compound dose of 160 mg/kg; assay type: functional
Mus musculus [23] = experiment: Percent median survival time of mice injected with P388 leukemia, at a intravenous compound dose of 80 mg/kg
Mus musculus [24] = experiment: Long-term survivors among 14 mice infected with P388 leukemia, scored on day 60 at 320 mg/kg dose on day 1; assay type: functional; in short: as §2
Mus musculus [25] = species: Mus musculus; experiment: Long-term survivors among 14 mice infected with B16 melanoma, scored on day 90 at optimal dose on days 1-9
Mus musculus [26] = experiment: Percent median survival time of mice injected with P388 leukemia, at a intravenous compound dose of 320 mg/kg
Mus musculus [27] = experiment: Long-term survivors among 6 mice infected with P388 leukemia, scored on day 60 at 80 mg/kg dose; assay type: functional; in short: as §2
Mus musculus [28] = experiment: Percent median survival time of mice intraperitoneally injected with P388 leukemia was determined from tested at 80 mg/kg at day1,5,9 dose to that of control; assay type: functional; conditions: route intraperitoneal; in short: as §3
Mus musculus [29] = experiment: Percent median survival time of mice intraperitoneally injected with P388 leukemia was determined from tested at 160 mg/kg at day1 dose to that of control; assay type: functional; in short: as §3
Mus musculus [30] = experiment: Long-term survivors among 6 mice infected with P388 leukemia, scored on day 60 at 160 mg/kg dose; assay type: functional; in short: as §2
Mus musculus [31] = experiment: Percent median survival time of mice injected with B16 melanoma, at a intraperitoneal compound dose of 20 mg/kg

COc1ccc2c(c1)c1cc3c(C(=O)NCCN(C)C)nccc3c(C)c1n2C
IC50 (B16): 334 nM
IC50 (L1210): 551 nM
LTS (Mus musculus [1]): 0
LTS (Mus musculus [2]): 0
LTS (Mus musculus [3]): 0
T/C (Mus musculus [4]): 96%
T/C (Mus musculus [5]): 94%
T/C (Mus musculus [6]): 126%

CCCCCCCCCCCCN(C)C(=O)Oc1ccc2c(c1)c1cc3c(C(=O)NCCN(C)C)nccc3c(C)c1n2C
IC50 (B16): 3260 nM
IC50 (L1210): 2870 nM
LTS (Mus musculus [7]): 0
LTS (Mus musculus [8]): 0
T/C (Mus musculus [9]): 103%
T/C (Mus musculus [10]): 100%
T/C (Mus musculus [11]): 115%

CCCCCCCCC(=O)Oc1ccc2c(c1)c1cc3c(C(=O)NCCN(C)C)nccc3c(C)c1n2C
IC50 (B16): 20.8 nM
IC50 (L1210): 31.1 nM
LTS (Mus musculus [7]): 0
LTS (Mus musculus [8]): 0
T/C (Mus musculus [12]): 131%
T/C (Mus musculus [13]): 147%
T/C (Mus musculus [6]): 160%

Cc1c2ccnc(C(=O)NCCN(C)C)c2cc2c3cc(OC(=O)NCCCC(=O)OCc4ccccc4)ccc3n(C)c12
IC50 (B16): 29.4 nM
IC50 (L1210): 304 nM
LTS (Mus musculus [14]): 0
LTS (Mus musculus [15]): 0
T/C (Mus musculus [9]): 93%
T/C (Mus musculus [16]): 103%
T/C (Mus musculus [11]): 96%

Cc1c2ccnc(C(=O)NCCN(C)C)c2cc2c3cc(OC(=O)N4CCC(N5CCCCC5)CC4)ccc3n(C)c12
IC50 (B16): 2690 nM
IC50 (L1210): 696 nM
LTS (Mus musculus [17]): 0
LTS (Mus musculus [1]): 0
LTS (Mus musculus [18]): 0
T/C (Mus musculus [5]): 133%
T/C (Mus musculus [19]): 169%
T/C (Mus musculus [6]): 161%

Cc1c2ccnc(C(=O)NCCN(C)C)c2cc2c3cc(OC(=O)CCCCCCC(=O)O)ccc3n(C)c12
IC50 (B16): 3.1 nM
IC50 (L1210): 53.2 nM
LTS (Mus musculus [20]): 0
LTS (Mus musculus [21]): 0
T/C (Mus musculus [22]): 287%
T/C (Mus musculus [23]): >645%

Cc1c2ccnc(C(=O)NCCN(C)C)c2cc2c3cc(OC(=O)CCCCC(=O)OCc4ccccc4)ccc3n(C)c12
IC50 (B16): 58.4 nM
IC50 (L1210): 109 nM
LTS (Mus musculus [14]): 0
LTS (Mus musculus [15]): 0
T/C (Mus musculus [9]): 128%
T/C (Mus musculus [16]): 124%
T/C (Mus musculus [11]): 102%

Cc1c2ccnc(C(=O)NCCN(C)C)c2cc2c3cc(OC(=O)CCCCCC(=O)O)ccc3n(C)c12
IC50 (B16): 3.2 nM
IC50 (L1210): 3.7 nM
LTS (Mus musculus [24]): 5
LTS (Mus musculus [25]): 1
T/C (Mus musculus [23]): >600%
T/C (Mus musculus [26]): >600%
T/C (Mus musculus [6]): 246%

Cc1c2ccnc(C(=O)NCCN(C)C)c2cc2c3cc(OC(=O)N4CCOCC4)ccc3n(C)c12
IC50 (B16): 1770 nM
IC50 (L1210): 646 nM
LTS (Mus musculus [27]): 0
T/C (Mus musculus [28]): 196%
T/C (Mus musculus [29]): 149%
LTS (Mus musculus [30]): 0
T/C (Mus musculus [31]): 139%

Cc1c2ccnc(C(=O)NCCN(C)C)c2cc2c3cc(OC(=O)N4CCN(C)CC4)ccc3n(C)c12
IC50 (B16): 2470 nM
IC50 (L1210): 1300 nM
LTS (Mus musculus [27]): 0
T/C (Mus musculus [28]): 134%
T/C (Mus musculus [29]): 146%
LTS (Mus musculus [30]): 0
T/C (Mus musculus [31]): 159%
